Source: ChEMBL document CHEMBL1155279, “1,5-Diaryl-2-ethyl pyrrole derivatives as antimycobacterial agents: design, synthesis, and microbiological evaluation” (Eur J Med Chem, 2009)
≈ marks a conversion by molar mass, not a printed value.

Experiments:
[1] = tested on: Mycobacterium tuberculosis; test: Antimycobacterial activity against Mycobacterium tuberculosis H37Rv by twofold agar dilution method; format: functional
Summary of the method: (§1)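 Twofold agar dilution in Middlebrook 7H11 agar with 10% OADC (oleic acid, albumin, dextrose). Compounds dissolved in DMSO at 5 mg/mL (one in ethanol at 6 mg/mL), stock, stored cold. MIC determined for each strain. Strains: M. tuberculosis CIP 103471, H37Rv ATCC 27294, rifampicin-resistant ATCC 35838, M. avium CIP 103317.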

Mycobacterium avium = test: Antimycobacterial activity against Mycobacterium avium CIP 103317 by twofold agar dilution method; format: functional; summary of the method: as §1
[2] = Cytotoxicity against african green monkey Vero cells after 72 hrs; format: cell-based; details: chlorocebus sabaeus
Summary of the method: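 Vero cells exposed to compounds (stocks 5 mg/mL in DMSO; one compound 6 mg/mL in ethanol). After 72 h incubation, cells examined microscopically for morphological changes. Maximum non-toxic dose (MNTD) taken as the highest drug concentration producing no morphological change.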

[3] = Protection index, ratio of MNTD for african green monkey Vero cells to MIC for Mycobacterium tuberculosis CIP 103471; format: functional
Summary of the method: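 Vero cells exposed to drug; after 72 h of incubation, morphology was checked microscopically. MNTD is the highest concentration with no morphological change. PI = MNTD/MIC, with MIC from twofold agar dilution in Middlebrook 7H11 + 10% OADC against M. tuberculosis CIP 103471.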

[4] = tested on: Mycobacterium tuberculosis; test: Antimycobacterial activity against Mycobacterium tuberculosis CIP 103471 by twofold agar dilution method; format: functional; summary of the method: as §1

Compound	MIC [1] [µg/mL]	MIC (Mycobacterium avium) [µg/mL]	MNTC at 72 h [2] [µg/mL]	PI [3]	MIC [4] [µg/mL]
Cc1c(CN2CCN(C)CC2)cc(-c2ccc(Cl)cc2)n1-c1ccc(Cl)cc1	1 (≈ 2.41 µM)	0.5 (≈ 1.21 µM)	4	4	1 (≈ 2.41 µM)
Cc1ccc(-c2cc(CN3CCSCC3)c(C)n2-c2ccc(F)cc2)cc1	–	–	–	256	0.25 (≈ 0.657 µM)
Cc1c(CN2CCSCC2)cc(-c2ccc(F)cc2)n1-c1ccccc1F	–	–	–	16	0.5 (≈ 1.3 µM)
Cc1c(CN2CCSCC2)cc(-c2ccc(F)cc2)n1-c1ccccc1	–	–	–	8	0.5 (≈ 1.36 µM)
Cc1c(CN2CCSCC2)cc(-c2ccccc2)n1-c1ccccc1	–	–	–	32	1 (≈ 2.87 µM)
CCc1c(CN2CCSCC2)cc(-c2ccc(F)cc2)n1-c1ccccc1F	2 (≈ 5.02 µM)	8 (≈ 20.1 µM)	8	4	2 (≈ 5.02 µM)
CCc1c(CN2CCSCC2)cc(-c2ccccc2F)n1-c1ccccc1F	8 (≈ 20.1 µM)	16 (≈ 40.1 µM)	8	2	4 (≈ 10 µM)
Cc1c(CN2CCSCC2)cc(-c2ccccc2)n1-c1ccc(F)cc1	–	–	–	20	0.4 (≈ 1.09 µM)
CCc1c(CN2CCSCC2)cc(-c2ccc(F)cc2)n1-c1ccc(F)cc1	–	16 (≈ 40.1 µM)	8	0.5	16 (≈ 40.1 µM)
CCc1c(CN2CCSCC2)cc(-c2ccccc2)n1-c1ccccc1	4 (≈ 11 µM)	8 (≈ 22.1 µM)	16	8	2 (≈ 5.52 µM)
CCc1c(CN2CCSCC2)cc(-c2ccc(F)cc2)n1-c1ccccc1	1 (≈ 2.63 µM)	8 (≈ 21 µM)	8	8	1 (≈ 2.63 µM)
CCc1c(CN2CCN(C)CC2)cc(-c2ccc(Cl)cc2)n1-c1ccc(Cl)cc1	4 (≈ 9.34 µM)	4 (≈ 9.34 µM)	8	4	2 (≈ 4.67 µM)
CCc1c(CN2CCSCC2)cc(-c2ccc(C)cc2)n1-c1ccc(F)cc1	0.25 (≈ 0.634 µM)	16 (≈ 40.6 µM)	> 128	>512	0.25 (≈ 0.634 µM)
CCc1c(CN2CCSCC2)cc(-c2ccccc2)n1-c1ccc(F)cc1	4 (≈ 10.5 µM)	16 (≈ 42 µM)	16	8	2 (≈ 5.26 µM)
Cc1c(CN2CCSCC2)cc(-c2ccccc2F)n1-c1ccccc1F	–	–	–	32	1 (≈ 2.6 µM)
Cc1c(CN2CCSCC2)cc(-c2ccc(F)cc2)n1-c1ccc(F)cc1	–	–	–	8	1 (≈ 2.6 µM)
CO[C@H]1/C=C/O[C@@]2(C)Oc3c(C)c(O)c4c(O)c(c(/C=N/N5CCN(C)CC5)c(O)c4c3C2=O)NC(=O)/C(C)=C\C=C\[C@H](C)[C@H](O)[C@@H](C)[C@@H](O)[C@@H](C)[C@H](OC(C)=O)[C@@H]1C [RIFAMPIN]	0.25 (≈ 0.304 µM)	0.25 (≈ 0.304 µM)	64	256	0.25 (≈ 0.304 µM)
CN[C@@H]1[C@H](O[C@H]2[C@H](O[C@H]3[C@H](O)[C@@H](O)[C@H](N=C(N)N)[C@@H](O)[C@@H]3N=C(N)N)O[C@@H](C)[C@]2(O)C=O)O[C@@H](CO)[C@H](O)[C@H]1O [STREPTOMYCIN]	0.5 (≈ 0.86 µM)	8 (≈ 13.8 µM)	128	256	0.5 (≈ 0.86 µM)
